ChEMBL document CHEMBL4043093, “2-Oxo-3, 4-dihydropyrimido[4, 5-d]pyrimidinyl derivatives as new irreversible pan fibroblast growth factor receptor (FGFR) inhibitors” (Eur J Med Chem, 2017)

Columns and labels:
[1] = biological target: Serine/threonine-protein kinase tousled-like 1 (Homo sapiens) (UniProt Q9UKI8); assay: Inhibition of wild-type human partial length TLK1 (K447 to A754 residues) expressed in Escherichia coli BL21 assessed as residual activity at 1000 nM after 30 mins by Kinomescan method relative to control
[2] = biological target: Serine/threonine-protein kinase SBK1 (Homo sapiens) (UniProt Q52WX2); assay: Inhibition of wild-type human partial length SBK1 (P23 to P348 residues) expressed in HEK293 cells assessed as residual activity at 1000 nM after 30 mins by Kinomescan method relative to control; assay type: cell-based
Serine/threonine-protein kinase SBK1 (Homo sapiens), sequence (Q52WX2 whole entry, the tested form may be a part): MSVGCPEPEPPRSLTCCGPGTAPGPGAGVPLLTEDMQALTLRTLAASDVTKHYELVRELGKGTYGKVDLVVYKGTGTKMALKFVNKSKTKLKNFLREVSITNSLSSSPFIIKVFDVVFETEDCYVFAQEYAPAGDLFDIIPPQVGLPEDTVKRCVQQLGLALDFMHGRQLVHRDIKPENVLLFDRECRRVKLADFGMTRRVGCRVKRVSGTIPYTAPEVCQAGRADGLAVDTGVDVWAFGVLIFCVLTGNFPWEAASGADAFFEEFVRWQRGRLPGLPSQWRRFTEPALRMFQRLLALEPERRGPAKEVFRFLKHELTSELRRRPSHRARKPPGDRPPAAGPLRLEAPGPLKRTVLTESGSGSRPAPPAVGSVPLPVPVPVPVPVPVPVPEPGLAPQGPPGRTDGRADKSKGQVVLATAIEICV

[3] = biological target: TRAF2 and NCK-interacting protein kinase (Homo sapiens) (UniProt Q9UKE5); assay: Inhibition of wild-type human partial length TNIK (D4 to K311 residues) expressed in Escherichia coli BL21 assessed as residual activity at 1000 nM after 30 mins by Kinomescan method relative to control
TRAF2 and NCK-interacting protein kinase (Homo sapiens), sequence (Q9UKE5 whole entry, looked up, the tested form may be a part): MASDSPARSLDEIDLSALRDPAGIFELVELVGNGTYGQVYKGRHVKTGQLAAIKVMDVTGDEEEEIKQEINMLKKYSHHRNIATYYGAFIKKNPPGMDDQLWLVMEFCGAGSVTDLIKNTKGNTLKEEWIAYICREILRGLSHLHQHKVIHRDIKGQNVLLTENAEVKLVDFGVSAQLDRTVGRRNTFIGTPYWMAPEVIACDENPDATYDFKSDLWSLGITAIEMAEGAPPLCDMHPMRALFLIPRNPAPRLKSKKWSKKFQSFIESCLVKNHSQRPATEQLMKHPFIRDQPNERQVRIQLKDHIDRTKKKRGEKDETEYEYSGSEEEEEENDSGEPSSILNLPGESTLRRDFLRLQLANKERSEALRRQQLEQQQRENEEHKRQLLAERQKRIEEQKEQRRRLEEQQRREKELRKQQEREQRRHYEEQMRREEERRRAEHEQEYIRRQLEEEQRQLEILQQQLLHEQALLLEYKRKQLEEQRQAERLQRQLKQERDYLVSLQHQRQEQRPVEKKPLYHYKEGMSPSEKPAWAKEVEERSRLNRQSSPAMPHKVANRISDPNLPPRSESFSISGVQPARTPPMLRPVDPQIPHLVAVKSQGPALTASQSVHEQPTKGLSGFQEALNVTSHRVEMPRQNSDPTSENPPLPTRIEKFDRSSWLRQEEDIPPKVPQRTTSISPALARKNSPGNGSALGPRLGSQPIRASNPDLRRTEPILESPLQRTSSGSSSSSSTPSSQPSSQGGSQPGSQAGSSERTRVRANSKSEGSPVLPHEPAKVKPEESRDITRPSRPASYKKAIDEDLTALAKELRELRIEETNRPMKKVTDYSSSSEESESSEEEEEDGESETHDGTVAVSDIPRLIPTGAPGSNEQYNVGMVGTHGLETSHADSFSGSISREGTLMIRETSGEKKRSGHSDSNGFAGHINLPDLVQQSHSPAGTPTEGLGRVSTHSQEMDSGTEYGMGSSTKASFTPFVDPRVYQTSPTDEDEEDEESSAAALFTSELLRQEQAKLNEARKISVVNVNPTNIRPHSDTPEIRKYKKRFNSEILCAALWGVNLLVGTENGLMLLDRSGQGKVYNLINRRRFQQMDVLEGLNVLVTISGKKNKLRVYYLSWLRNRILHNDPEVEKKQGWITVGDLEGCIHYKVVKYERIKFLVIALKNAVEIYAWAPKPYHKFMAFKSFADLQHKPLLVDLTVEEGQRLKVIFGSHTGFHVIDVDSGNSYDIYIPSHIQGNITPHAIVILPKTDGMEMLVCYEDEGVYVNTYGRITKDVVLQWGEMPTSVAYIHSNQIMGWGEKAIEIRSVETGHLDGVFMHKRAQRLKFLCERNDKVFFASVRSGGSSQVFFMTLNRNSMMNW

[4] = biological target: Ephrin type-A receptor 3 (Homo sapiens) (UniProt P29320); assay: Inhibition of wild-type human partial length EPHA3 (D604 to K889 residues) expressed in Escherichia coli BL21 assessed as residual activity at 1000 nM after 30 mins by Kinomescan method relative to control
[5] = biological target: Serine/threonine-protein kinase MARK2 (Homo sapiens) (UniProt Q7KZI7); assay: Inhibition of wild-type human partial length MARK2 (M1 to R450 residues) expressed in Escherichia coli BL21 assessed as residual activity at 1000 nM after 30 mins by Kinomescan method relative to control
[6] = biological target: Aurora kinase B (Homo sapiens) (UniProt Q96GD4); assay: Inhibition of wild-type human partial length AURKB (D25 to A303 residues) expressed in HEK293 cells assessed as residual activity at 1000 nM after 30 mins by Kinomescan method relative to control; assay type: cell-based
Aurora kinase B (Homo sapiens), sequence (Q96GD4 whole entry, the tested form may be a part): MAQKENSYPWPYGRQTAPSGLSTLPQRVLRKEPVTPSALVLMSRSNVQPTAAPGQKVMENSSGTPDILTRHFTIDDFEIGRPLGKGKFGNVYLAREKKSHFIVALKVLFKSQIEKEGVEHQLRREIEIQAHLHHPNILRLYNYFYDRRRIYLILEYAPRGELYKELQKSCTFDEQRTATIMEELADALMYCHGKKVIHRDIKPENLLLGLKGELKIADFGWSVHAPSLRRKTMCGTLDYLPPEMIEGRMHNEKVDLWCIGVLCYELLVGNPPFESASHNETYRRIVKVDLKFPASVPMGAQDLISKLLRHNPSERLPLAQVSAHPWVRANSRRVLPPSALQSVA

[7] = biological target: G protein-coupled receptor kinase 4 (Homo sapiens) (UniProt P32298); assay: Inhibition of wild-type human full length GRK4 (M1 to C578 residues) expressed in Escherichia coli BL21 assessed as residual activity at 1000 nM after 30 mins by Kinomescan method relative to control
How it was run: (§1)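 Single-concentration screen at 1 µM across a 456-kinase KINOMEscan panel. The read-out is Percent Control for each kinase.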

[8] = biological target: Rho-associated protein kinase 2 (Homo sapiens) (UniProt O75116); assay: Inhibition of wild-type human partial length ROCK2 (M1 to T431 residues) expressed in HEK293 cells assessed as residual activity at 1000 nM after 30 mins by Kinomescan method relative to control; assay type: cell-based
[9] = test system: Mast/stem cell growth factor receptor Kit (Homo sapiens), P10721 [V559D]; assay: Inhibition of human partial length KIT V559D mutant (Y545 to D952 residues) expressed in Escherichia coli BL21 assessed as residual activity at 1000 nM after 30 mins by Kinomescan method relative to control
Mast/stem cell growth factor receptor Kit (Homo sapiens), P10721 [V559D], sequence (P10721 whole entry V559D, the tested form may be a part): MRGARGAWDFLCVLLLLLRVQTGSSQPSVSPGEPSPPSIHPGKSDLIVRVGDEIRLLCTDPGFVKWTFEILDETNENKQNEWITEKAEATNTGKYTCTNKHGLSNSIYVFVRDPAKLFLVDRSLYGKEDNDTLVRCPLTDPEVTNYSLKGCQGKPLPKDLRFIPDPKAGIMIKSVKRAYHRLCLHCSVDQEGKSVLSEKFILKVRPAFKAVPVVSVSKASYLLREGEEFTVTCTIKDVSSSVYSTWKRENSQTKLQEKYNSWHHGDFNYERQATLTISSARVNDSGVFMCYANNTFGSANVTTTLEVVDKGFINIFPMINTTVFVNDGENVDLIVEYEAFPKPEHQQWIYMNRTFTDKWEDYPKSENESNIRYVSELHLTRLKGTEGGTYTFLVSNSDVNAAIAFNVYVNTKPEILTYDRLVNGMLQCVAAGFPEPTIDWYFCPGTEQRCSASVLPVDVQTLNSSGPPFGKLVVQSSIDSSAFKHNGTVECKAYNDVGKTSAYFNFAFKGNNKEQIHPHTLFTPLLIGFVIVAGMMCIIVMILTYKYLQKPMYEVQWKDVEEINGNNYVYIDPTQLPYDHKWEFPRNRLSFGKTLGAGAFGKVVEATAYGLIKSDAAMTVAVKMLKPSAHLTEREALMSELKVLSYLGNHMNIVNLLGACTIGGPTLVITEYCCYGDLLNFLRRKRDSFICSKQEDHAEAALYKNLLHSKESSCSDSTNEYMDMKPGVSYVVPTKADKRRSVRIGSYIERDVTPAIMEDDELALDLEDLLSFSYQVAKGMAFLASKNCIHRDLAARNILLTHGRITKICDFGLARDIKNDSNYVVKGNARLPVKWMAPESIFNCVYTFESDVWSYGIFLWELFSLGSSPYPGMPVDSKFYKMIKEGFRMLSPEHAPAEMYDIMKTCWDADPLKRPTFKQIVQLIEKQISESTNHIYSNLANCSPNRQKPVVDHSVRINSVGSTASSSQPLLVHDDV
How it was run: (§2)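 KINOMEscan binding panel of 456 kinases, with the test compound at a single concentration of 1 µM. Read-out is Percent Control.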

[10] = biological target: Leucine-rich repeat serine/threonine-protein kinase 2 (Homo sapiens) (UniProt Q5S007); assay: Inhibition of wild-type human partial length LRRK2 (H970 to E2527 residues) expressed in HEK293 cells assessed as residual activity at 1000 nM after 30 mins by Kinomescan method relative to control; assay type: cell-based
[11] = biological target: Serine/threonine-protein kinase Nek4 (Homo sapiens) (UniProt P51957); assay: Inhibition of wild-type human full length NEK4 (M1 to F841 residues) expressed in HEK293 cells assessed as residual activity at 1000 nM after 30 mins by Kinomescan method relative to control; assay type: cell-based; how it was run: as §1
[12] = biological target: SRSF protein kinase 3 (Homo sapiens) (UniProt Q9UPE1); assay: Inhibition of wild-type human partial length SRPK3 (P41 to P567 residues) expressed in Escherichia coli BL21 assessed as residual activity at 1000 nM after 30 mins by Kinomescan method relative to control
[13] = biological target: Mitogen-activated protein kinase kinase kinase 6 (Homo sapiens) (UniProt O95382); assay: Inhibition of wild-type human partial length ASK2 (M278 to R972 residues) expressed in HEK293 cells assessed as residual activity at 1000 nM after 30 mins by Kinomescan method relative to control; assay type: cell-based
[14] = test system: Tyrosine-protein kinase ABL1 (Homo sapiens), P00519 [T315I]; assay: Inhibition of human non-phosphorylated ABL1 T315I mutant (S229 to K512 residues) expressed in HEK293 cells assessed as residual activity at 1000 nM after 30 mins by Kinomescan method relative to control; assay type: cell-based; how it was run: as §2
[15] = test system: Receptor-type tyrosine-protein kinase FLT3 (Homo sapiens), P36888 [K663Q]; assay: Inhibition of human partial length FLT3 K663Q mutant (V592 to Y969 residues) expressed in Escherichia coli BL21 assessed as residual activity at 1000 nM after 30 mins by Kinomescan method relative to control; how it was run: as §2
[16] = test system: Epidermal growth factor receptor (Homo sapiens), P00533 [UNDEFINED MUTATION]; assay: Inhibition of human partial length EGFR L747-S752del/P753S mutant expressed in Escherichia coli BL21 assessed as residual activity at 1000 nM after 30 mins by Kinomescan method relative to control; how it was run: as §2
[17] = biological target: Inhibitor of nuclear factor kappa-B kinase subunit epsilon (Homo sapiens) (UniProt Q14164); assay: Inhibition of wild-type human full length IKK-epsilon (M1 to V716 residues) expressed in HEK293 cells assessed as residual activity at 1000 nM after 30 mins by Kinomescan method relative to control; assay type: cell-based; how it was run: as §1
Inhibitor of nuclear factor kappa-B kinase subunit epsilon (Homo sapiens), sequence (Q14164 whole entry, the tested form may be a part): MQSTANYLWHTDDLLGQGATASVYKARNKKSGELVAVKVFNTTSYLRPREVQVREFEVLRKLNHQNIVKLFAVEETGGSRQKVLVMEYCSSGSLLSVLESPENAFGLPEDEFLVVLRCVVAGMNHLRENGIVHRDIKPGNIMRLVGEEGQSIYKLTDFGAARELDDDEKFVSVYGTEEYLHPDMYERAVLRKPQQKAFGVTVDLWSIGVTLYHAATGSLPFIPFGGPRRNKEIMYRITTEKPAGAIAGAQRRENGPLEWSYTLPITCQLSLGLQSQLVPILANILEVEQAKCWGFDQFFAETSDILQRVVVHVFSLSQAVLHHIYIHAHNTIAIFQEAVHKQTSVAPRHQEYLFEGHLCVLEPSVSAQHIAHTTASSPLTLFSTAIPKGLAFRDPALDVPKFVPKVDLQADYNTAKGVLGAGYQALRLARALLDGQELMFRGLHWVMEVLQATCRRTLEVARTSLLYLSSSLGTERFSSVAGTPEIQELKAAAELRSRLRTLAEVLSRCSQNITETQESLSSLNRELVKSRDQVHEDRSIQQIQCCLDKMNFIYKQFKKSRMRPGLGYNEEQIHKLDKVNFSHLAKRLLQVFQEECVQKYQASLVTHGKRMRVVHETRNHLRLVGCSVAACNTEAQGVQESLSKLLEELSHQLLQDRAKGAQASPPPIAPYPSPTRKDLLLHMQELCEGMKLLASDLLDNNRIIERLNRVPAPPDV

[18] = biological target: Non-receptor tyrosine-protein kinase TYK2 (Homo sapiens) (UniProt P29597); assay: Inhibition of wild-type human partial length TYK2 JH1 catalytic domain (V877 to C1187 residues) expressed in HEK293 cells assessed as residual activity at 1000 nM after 30 mins by Kinomescan method relative to control; assay type: cell-based
[19] = biological target: Homeodomain-interacting protein kinase 2 (Homo sapiens) (UniProt Q9H2X6); assay: Inhibition of wild-type human partial length HIPK2 (M153 to S564 residues) expressed in HEK293 cells assessed as residual activity at 1000 nM after 30 mins by Kinomescan method relative to control; assay type: cell-based
Homeodomain-interacting protein kinase 2 (Homo sapiens), sequence (Q9H2X6 whole entry, looked up, the tested form may be a part): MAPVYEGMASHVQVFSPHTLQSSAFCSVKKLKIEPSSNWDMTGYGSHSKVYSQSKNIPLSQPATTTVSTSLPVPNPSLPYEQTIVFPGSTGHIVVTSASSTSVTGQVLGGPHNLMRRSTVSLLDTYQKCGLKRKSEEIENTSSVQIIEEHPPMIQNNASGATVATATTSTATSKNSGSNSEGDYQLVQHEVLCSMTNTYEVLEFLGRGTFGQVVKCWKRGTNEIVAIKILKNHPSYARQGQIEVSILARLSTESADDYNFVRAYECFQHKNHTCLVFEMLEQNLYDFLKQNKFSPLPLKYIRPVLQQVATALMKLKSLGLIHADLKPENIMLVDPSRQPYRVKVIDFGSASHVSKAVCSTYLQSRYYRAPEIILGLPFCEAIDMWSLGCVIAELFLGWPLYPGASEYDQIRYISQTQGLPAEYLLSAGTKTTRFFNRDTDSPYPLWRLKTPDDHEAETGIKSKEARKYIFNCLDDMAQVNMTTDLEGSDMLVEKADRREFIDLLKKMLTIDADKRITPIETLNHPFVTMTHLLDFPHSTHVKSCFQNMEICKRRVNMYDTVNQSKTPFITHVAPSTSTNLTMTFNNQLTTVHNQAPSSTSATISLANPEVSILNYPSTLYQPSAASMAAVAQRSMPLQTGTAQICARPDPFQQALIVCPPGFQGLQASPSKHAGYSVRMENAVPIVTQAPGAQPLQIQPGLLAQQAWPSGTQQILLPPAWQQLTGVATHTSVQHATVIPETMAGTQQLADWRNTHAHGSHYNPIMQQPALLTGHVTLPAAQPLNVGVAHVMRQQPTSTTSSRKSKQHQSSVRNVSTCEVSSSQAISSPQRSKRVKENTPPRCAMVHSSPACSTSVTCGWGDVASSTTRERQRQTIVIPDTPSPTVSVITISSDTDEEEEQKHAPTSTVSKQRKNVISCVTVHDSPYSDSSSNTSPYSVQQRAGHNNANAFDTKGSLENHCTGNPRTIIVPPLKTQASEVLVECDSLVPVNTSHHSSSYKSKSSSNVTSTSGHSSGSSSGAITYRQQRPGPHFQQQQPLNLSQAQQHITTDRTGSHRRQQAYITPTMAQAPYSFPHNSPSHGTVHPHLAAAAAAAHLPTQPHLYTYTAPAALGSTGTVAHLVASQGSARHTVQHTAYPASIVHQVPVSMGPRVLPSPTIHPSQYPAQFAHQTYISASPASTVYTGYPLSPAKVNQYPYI

[20] = biological target: Leukocyte tyrosine kinase receptor (Homo sapiens) (UniProt P29376); assay: Inhibition of wild-type human partial length LTK (P422 to S744 residues) expressed in Escherichia coli BL21 assessed as residual activity at 1000 nM after 30 mins by Kinomescan method relative to control
[21] = biological target: Serine/threonine-protein kinase 35 (Homo sapiens) (UniProt Q8TDR2); assay: Inhibition of wild-type human partial length STK35 (G182 to A534 residues) expressed in Escherichia coli BL21 assessed as residual activity at 1000 nM after 30 mins by Kinomescan method relative to control
[22] = biological target: Cyclin-dependent kinase-like 2 (Homo sapiens) (UniProt Q92772); assay: Inhibition of wild-type human partial length CDKL2 (M1 to D327 residues) expressed in Escherichia coli BL21 assessed as residual activity at 1000 nM after 30 mins by Kinomescan method relative to control

COc1cc(OC)c(Cl)c(N2Cc3cnc(Nc4ccc(F)cc4)nc3N(C3CCN(C(=O)/C=C/CN(C)C)CC3)C2=O)c1Cl showed an Activity [1] of 100%, an Activity [2] of 90% and an Activity [3] of 94%. The Activity [4] was 100%, the Activity [5] was 90% and the Activity [6] was 95%. The Activity [7] was 78%, the Activity [8] was 100% and the Activity [9] was 11%. For the same compound, the Activity [10] was 100%, the Activity [11] was 100% and the Activity [12] was 86%. It also gave an Activity [13] of 100%, an Activity [14] of 100% and an Activity [15] of 100%. The Activity [16] was 100%, the Activity [17] was 100% and the Activity [18] was 83%. The Activity [19] was 100%, the Activity [20] was 95% and the Activity [21] was 100%. For the same compound, the Activity [22] was 96%.
